Laboratory results reported in ChEMBL document CHEMBL3244233, “Synthesis and biological activities of some N6- and N9-carbamoyladenines and related ribonucleosides” (1977).
The source made the active and inactive calls. The calls are words filed in the database; no cut-off is given here.

Experiments:
Assay type in all cases: functional
[1] = Growth inhibition of human Nc37 cells assessed as viable cells at 10^-4 M after 72 hrs relative to control; conditions: NC-37, 72 h, read-out: Activity
Procedure, shortened: (§1)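 Nc 37 cells come from a normal human buffy coat, RPMI 6410 from the buffy coat of a myeloblastic leukemia patient, and L1210 is mouse leukemia. Cells were grown in RPMI 1640 with 10% fetal calf serum and exposed to compound at 10^-4 M in medium containing 0.5% Me2SO for 72 h. Viable cell number is expressed as percent of 0.5% Me2SO controls and scored as ++ 30-60%, + 60-80%, ± 80-90%, NA 90-110%.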

[2] = Growth inhibition of human RPMI6410 cells assessed as viable cells at 10^-4 M after 72 hrs relative to control; conditions: RPMI 6410, 72 h, read-out: Activity; procedure, shortened: as §1
L1210 [3] = assay: Growth inhibition of mouse L1210 cells assessed as viable cells at 10^-4 M after 72 hrs relative to control; conditions: L1210, 72 h, read-out: Activity; procedure, shortened: as §1
L1210 [4] = assay: Growth inhibition of mouse L1210 cells at 10^-4 M after 72 hrs relative to control; conditions: L1210, 72 h, read-out: GI; procedure, shortened: as §1
L1210 [5] = assay: Antitumor activity against mouse L1210 cells allografted in mouse assessed as increase in life span of host
[6] = Growth inhibition of human Nc37 cells assessed as viable cells at 10^-5 M after 72 hrs relative to control; conditions: NC-37, 72 h, read-out: Activity
[7] = Growth inhibition of human RPMI6410 cells assessed as viable cells at 10^-5 M after 72 hrs relative to control; conditions: RPMI 6410, 72 h, read-out: Activity
L1210 [8] = assay: Growth inhibition of mouse L1210 cells assessed as viable cells at 10^-5 M after 72 hrs relative to control; conditions: L1210, 72 h, read-out: Activity

Cc1ccccc1NC(=O)Nc1ncnc2c1ncn2C(=O)Nc1ccccc1C
viability at 100 µM [1]: 60%
viability at 100 µM [2]: 90%
viability at 100 µM (L1210 [3]): 60%

CNC(=O)N(C)c1ncnc2c1ncn2C(=O)NC
viability at 100 µM [1]: 30%
viability at 100 µM [2]: 60%
viability at 100 µM (L1210 [3]): 30%

CCCCNC(=O)n1cnc2c(N)ncnc21
viability at 100 µM [1]: 30%
viability at 100 µM [2]: 30%
viability at 100 µM (L1210 [3]): > 30%
inhibition of growth at 100 µM (L1210 [4]): ≥ 70%

CC(C)(C)NC(=O)n1cnc2c(NC(=O)Nc3ccccc3F)ncnc21
viability at 100 µM [1]: 60%
viability at 100 µM [2]: 60%
viability at 100 µM (L1210 [3]): > 30%

CC(=O)OC[C@H]1O[C@@H](n2cnc3c(NC(=O)Nc4ccc(Cl)cc4)ncnc32)[C@H](OC(C)=O)[C@@H]1OC(C)=O
viability at 100 µM [1]: 30%
viability at 100 µM [2]: 30%
viability at 100 µM (L1210 [3]): > 30%

O=C(Nc1ccccc1)Nc1ncnc2[nH]cnc12
viability at 100 µM [1]: 60%
viability at 100 µM [2]: 80%
viability at 100 µM (L1210 [3]): 60%

O=C(Nc1ccc(F)cc1)Nc1ncnc2[nH]cnc12
viability at 100 µM [1]: 90%
viability at 100 µM [2]: 90%
viability at 100 µM (L1210 [3]): 30%

O=C(Nc1ccccc1F)Nc1ncnc2c1ncn2[C@@H]1O[C@H](CO)[C@@H](O)[C@H]1O
viability at 100 µM [1]: 60%
viability at 100 µM [2]: 30%
viability at 100 µM (L1210 [3]): 30%

CNC(=O)n1cnc2c(NC)ncnc21
viability at 100 µM [1]: 30%
viability at 100 µM [2]: 60%
viability at 100 µM (L1210 [3]): 90%

CC(C)(C)CNC(=O)Nc1ncnc2c1ncn2[C@@H]1O[C@H](CO)[C@@H](O)[C@H]1O
viability at 100 µM [1]: 90%
viability at 100 µM [2]: 90%
viability at 100 µM (L1210 [3]): 80%

C=CCNC(=O)n1cnc2c(N)ncnc21
viability at 100 µM [1]: 30%
viability at 100 µM [2]: 60%
viability at 100 µM (L1210 [3]): > 30%
inhibition of growth at 100 µM (L1210 [4]): ≥ 70%

O=C(NCCc1ccccc1Cl)Nc1ncnc2[nH]cnc12
viability at 100 µM [1]: 30%
viability at 100 µM [2]: 60%
viability at 100 µM (L1210 [3]): 60%

CN(C(=O)Nc1ccccc1)c1ncnc2c1ncn2C(=O)Nc1ccccc1
viability at 100 µM [1]: 90%
viability at 100 µM [2]: 60%
viability at 100 µM (L1210 [3]): 30%

C=CCNC(=O)Nc1ncnc2[nH]cnc12
viability at 100 µM [1]: 60%
viability at 100 µM [2]: 60%
viability at 100 µM (L1210 [3]): 60%

CCCCNC(=S)Nc1ncnc2[nH]cnc12
viability at 100 µM [1]: 30%
viability at 100 µM [2]: 60%
viability at 100 µM (L1210 [3]): 30%

Nc1ncnc2c1ncn2C(=O)NC1CCCCC1
viability at 100 µM [1]: 30%
viability at 100 µM [2]: 30%
viability at 100 µM (L1210 [3]): > 30%
inhibition of growth at 100 µM (L1210 [4]): ≥ 70%

Nc1ncnc2c1ncn2C(=O)N[C@@H](Cc1ccccc1)C(=O)O
viability at 100 µM [1]: 30%
viability at 100 µM [2]: 80%
viability at 100 µM (L1210 [3]): > 30%
inhibition of growth at 100 µM (L1210 [4]): ≥ 70%

CCOC(=O)CNC(=O)N(C)c1ncnc2c1ncn2C(=O)NCC(=O)OCC
viability at 100 µM [1]: 90%
viability at 100 µM [2]: 90%
viability at 100 µM (L1210 [3]): 60%

CCCCNC(=S)n1cnc2c(N)ncnc21
viability at 100 µM [1]: 60%
viability at 100 µM [2]: 60%
viability at 100 µM (L1210 [3]): 60%

CCOC(=O)CNC(=O)n1cnc2c(N)ncnc21
viability at 100 µM [1]: 60%
viability at 100 µM [2]: 60%
viability at 100 µM (L1210 [3]): 30%

COc1ccc(NC(=O)Nc2ncnc3c2ncn3C(=O)NC(C)(C)C)cc1
viability at 100 µM [1]: 90%
viability at 100 µM [2]: 80%
viability at 100 µM (L1210 [3]): 80%

CC(OCc1ccccc1)C(NC(=O)n1cnc2c(N)ncnc21)C(=O)OCc1ccccc1 (centres undefined)
viability at 100 µM [1]: 60%
viability at 100 µM [2]: 60%
viability at 100 µM (L1210 [3]): > 30%
inhibition of growth at 100 µM (L1210 [4]): ≥ 70%

CCCCCCCC(=O)n1cnc2c(N)ncnc21
viability at 100 µM [1]: 60%
viability at 100 µM [2]: 60%
viability at 100 µM (L1210 [3]): 30%

O=C(NCCc1ccccc1Cl)Nc1ncnc2c1ncn2[C@@H]1O[C@H](CO)[C@@H](O)[C@H]1O
viability at 100 µM [1]: 60%

CNC(=O)Nc1ncnc2c1ncn2C(=O)Nc1ccccc1
viability at 100 µM [1]: 90%
viability at 100 µM [2]: 90%
viability at 100 µM (L1210 [3]): 30%

CNC(=S)Nc1ncnc2[nH]cnc12
viability at 100 µM [1]: 60%
viability at 100 µM [2]: 60%
viability at 100 µM (L1210 [3]): 60%

CCCCNC(=O)Nc1ncnc2[nH]cnc12
viability at 100 µM [1]: 60%
viability at 100 µM [2]: 60%
viability at 100 µM (L1210 [3]): 30%

CCCC(=O)n1cnc2c(N)ncnc21
viability at 100 µM [1]: 90%
viability at 100 µM [2]: 60%
viability at 100 µM (L1210 [3]): 60%

Cc1ccc(NC(=O)Nc2[nH]cnc3ncnc2-3)cc1
viability at 100 µM [1]: 90%
viability at 100 µM [2]: 60%
viability at 100 µM (L1210 [3]): > 30%

CNc1ncnc2c1ncn2C(=O)NC(C)(C)C
viability at 100 µM [1]: 60%
viability at 100 µM [2]: 60%
viability at 100 µM (L1210 [3]): 60%

CC(C)(C)NC(=O)Nc1ncnc2[nH]cnc12
viability at 100 µM [1]: 60%
viability at 100 µM [2]: 60%
viability at 100 µM (L1210 [3]): 60%

CCOC(=O)n1cnc2c(NC)ncnc21
viability at 100 µM [1]: 30%
viability at 100 µM [2]: 30%
viability at 100 µM (L1210 [3]): 90%

CC(C)(C)NC(=O)n1cnc2c(N)ncnc21
viability at 100 µM [1]: 60%
viability at 100 µM [2]: 60%
viability at 100 µM (L1210 [3]): > 30%
inhibition of growth at 100 µM (L1210 [4]): ≥ 70%

O=C(Nc1ccccc1C(F)(F)F)Nc1ncnc2[nH]cnc12
viability at 100 µM [1]: 30%
viability at 100 µM [2]: 90%

CNC(=O)Nc1ncnc2c1ncn2C(=O)NC
viability at 100 µM [1]: 90%
viability at 100 µM [2]: 80%
viability at 100 µM (L1210 [3]): 80%

CN(C(=O)Nc1ccccc1Cl)c1ncnc2c1ncn2C(=O)Nc1ccccc1Cl
viability at 100 µM [1]: 90%
viability at 100 µM [2]: 60%
viability at 100 µM (L1210 [3]): 30%

CC(=O)n1cnc2c(N)ncnc21
viability at 100 µM [1]: 90%
viability at 100 µM [2]: 90%
viability at 100 µM (L1210 [3]): 30%

Nc1ncnc2c1ncn2C(=O)NCC(=O)OCc1ccccc1
viability at 100 µM [1]: 60%
viability at 100 µM [2]: 80%
viability at 100 µM (L1210 [3]): > 30%
inhibition of growth at 100 µM (L1210 [4]): ≥ 70%

COc1ccc(NC(=O)Nc2ncnc3c2ncn3C(=O)Nc2ccc(OC)cc2)cc1
viability at 100 µM [1]: 90%
viability at 100 µM [2]: 90%
viability at 100 µM (L1210 [3]): 30%

CCCCNC(=O)Nc1ncnc2c1ncn2C(=O)NCCCC
viability at 100 µM [1]: 90%
viability at 100 µM [2]: 60%
viability at 100 µM (L1210 [3]): 30%

CC(=O)OC[C@H]1O[C@@H](n2cnc3c(NC(=O)Nc4ccccc4Cl)ncnc32)[C@H](OC(C)=O)[C@@H]1OC(C)=O
viability at 100 µM [1]: 30%
viability at 100 µM [2]: 30%
viability at 100 µM (L1210 [3]): > 30%

O=C(Nc1ccc(Br)cc1)Nc1ncnc2c1ncn2C(=O)Nc1ccc(Br)cc1
viability at 100 µM [1]: 60%

O=C(Nc1ncnc2[nH]cnc12)NC1CCCCC1
viability at 100 µM [1]: 60%
viability at 100 µM [2]: 60%
viability at 100 µM (L1210 [3]): 60%

O=C(Nc1ccccc1)Nc1ncnc2c1ncn2C(=O)Nc1ccccc1
viability at 100 µM [1]: 60%
viability at 100 µM [2]: 80%
viability at 100 µM (L1210 [3]): 30%

O=C(O)CNC(=O)CNC(=O)Nc1ncnc2[nH]cnc12
viability at 100 µM [1]: 90%
viability at 100 µM [2]: 90%
viability at 100 µM (L1210 [3]): 90%

O=C(Nc1ccc(Cl)cc1)Nc1ncnc2c1ncn2[C@@H]1O[C@H](CO)[C@@H](O)[C@H]1O
viability at 100 µM [1]: 30%
viability at 100 µM [2]: 30%
viability at 100 µM (L1210 [3]): > 30%
Activity (L1210 [5]): inactive

CNC(=S)n1cnc2c(N)ncnc21
viability at 10 µM [6]: 30%
viability at 10 µM [7]: 30%
viability at 10 µM (L1210 [8]): > 30%
inhibition of growth at 100 µM (L1210 [4]): ≥ 70%
Activity (L1210 [5]): inactive

Nc1ncnc2c1ncn2C(=O)Nc1ccccc1
viability at 100 µM [1]: 90%
viability at 100 µM [2]: 60%
viability at 100 µM (L1210 [3]): 30%

Nc1ncnc2c1ncn2C(=O)NC(Cc1ccccc1)C(=O)OCc1ccccc1 (centres undefined)
viability at 100 µM [1]: 60%
viability at 100 µM [2]: 90%
viability at 100 µM (L1210 [3]): 30%

O=C(Nc1cccc2ccccc12)Nc1ncnc2c1ncn2C(=O)Nc1cccc2ccccc12
viability at 100 µM [1]: 30%
viability at 100 µM [2]: 30%
viability at 100 µM (L1210 [3]): > 30%
Activity (L1210 [5]): inactive

CC(C)C(NC(=O)n1cnc2c(N)ncnc21)C(=O)OCc1ccccc1 (centres undefined)
viability at 100 µM [1]: 60%
viability at 100 µM [2]: 30%
viability at 100 µM (L1210 [3]): 30%

Nc1ncnc2c1ncn2C(=O)Nc1ccccc1F
viability at 100 µM [1]: 90%
viability at 100 µM [2]: 60%
viability at 100 µM (L1210 [3]): 60%

CNC(=O)n1cnc2c(N)ncnc21
viability at 100 µM [1]: 30%
viability at 100 µM [2]: 30%
viability at 100 µM (L1210 [3]): 30%
viability at 10 µM [6]: 60%
viability at 10 µM [7]: 60%
inhibition of growth at 100 µM (L1210 [4]): ≥ 70%
Activity (L1210 [5]): inactive
